GPR7 antagonist = human neuropeptides B/W receptor 1 antagonism. GPR7-expressing cells, fluorescence antagonist assay. 1.1% of 290,000 active. inhibition, % at 4.4 µM; in the data active = inhibition above about 16%, passing the limit was not always enough;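 also: cells stimulated with the agonist NPW; 0% = agonist with vehicle and 100% = vehicle without agonist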
pCIP destab = p/CIP protein destabilization | 0.01% of 290,000 active | decrease of EGFP signal, % at 10 µM | F442A p/CIP-EGFP cells, EGFP fluorescence, 16 h;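 active = EGFP signal decrease of at least 30% at 10 µM or well 3 SD below plate mean, unless failing retest; inactive = the rest, including hits failing retest or dose response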
CHT block = human CHT choline transport inhibition; Q9GZV3; CHT-expressing cells, membrane potential dye, choline response; stronger effect = lower value; B-score at 10 µM; 0.86% of 310,000 active; AID 488975;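 active = B-score over 3 SD under the library average, and starting fluorescence ratio not unusually high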;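 also: choline stimulus applied at its EC90 after an EC20 pre-addition; B-score computed on integrated fluorescence ratio after choline addition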
T cell HTS = modulates CD8 T cell binding to vesicles; response (vesicle binding), % at 7 µM; 2C CD8+ T cell-vesicle binding, flow cytometry; stronger effect = lower value; AID 2052; 0.068% of 330,000 active;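 active = response, share of CD8 T cells binding vesicles, and their 90th percentile fluorescence all below set limits, cut at about 80% in these data, passing the limit was not always enough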;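 also: values below 100% mean blocked vesicle binding to the CD8+ T cells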
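incubation = binding step 1.5 h, 37 °C, antibody labelling 20 min, ice | test system = 2C mouse CD8+ T cells | read-out basis = percent CD8+ FL2 mean versus row control | controls = Peptide-free naked vesicles (low) and QL9 vesicles with 0.7% DMSO vehicle (high) | detection = flow cytometry of vesicle-bound cells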
Pemphigus Ab inh = blocks pemphigus antibody binding to human desmoglein-3; binding (percent of control), % at 10 µM; 0.48% of 310,000 active; DSG3-coupled beads, scFv-anti-DSG3-GFP binding, flow cytometry; stronger effect = lower value;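 active = binding more than 3 SD below its plate's average and above zero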;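 also: hits lower antibody fragment binding to DSG3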
CHT PAM = human CHT allosteric activation; Q9GZV3; CHT-expressing cells, membrane potential dye, choline EC20; stronger effect = higher value; LV-AA mutant CHT in HEK293 cells; B-score at 10 µM; 0.49% of 310,000 active;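 active = initial fluorescence not abnormally high and integrated response B-score, plate-corrected, over 3 SD above library mean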
CHT activ conf = confirmation of human choline transporter (CHT) activators; activation, % at 10 µM; 91% of 2,500 active; CHT-expressing cells, membrane potential dye fluorescence (FDSS); % of choline EC20–EC90 response window; HEK293 expressing CHT LV-AA mutant; choline added at its EC20; shares compounds with CHT PAM; AID 504833;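 active = primary screen active, with duplicate mean activation above negative control mean plus 3 SD, cut at about 11% in these data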
HEK293 MP dye = activity in parental HEK293 cells lacking CHT; shares compounds with CHT PAM; membrane potential dye fluorescence (FDSS); measured after EC20 choline addition; ratio readout change at 10 µM, hits read low; 62% of 2,500 active; AID 623908;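 active = duplicate-averaged ratio beyond 3 SD from buffer wells, up or down, though filed actives are nearly all decreases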
* marks the source's active call; other numbers are inactive results. Hits are enriched below; roughly 2.3% of the tested compounds scored in any of these assays.

For COCCNc1nnc(SCC(=O)Nc2nnc(-c3ccccc3)o2)s1 the results were CHT block inactive, T cell HTS 482, Pemphigus Ab inh 102, CHT PAM 6.6*, CHT activ conf 4 and HEK293 MP dye inactive.
CCCCCCCCCCCCCCCC[N+](C)(C)CCN(Cc1ccc(OC)cc1)c1ncccn1 was read as CHT block inactive, T cell HTS 273, Pemphigus Ab inh 118, CHT PAM inactive, CHT activ conf 18* and HEK293 MP dye -60*.
`COc1ccc(S(=O)(=O)N2CCCCCC2)cc1C(=O)N(C)CCOc1ccccc1` gave CHT block inactive, T cell HTS 293, Pemphigus Ab inh 106, CHT PAM 6.5*, CHT activ conf 27* and HEK293 MP dye inactive.
For CCCN(CC(=O)Nc1c(C)cccc1CC)C(=O)SCC the results were GPR7 antagonist 17, pCIP destab -12, CHT block inactive, T cell HTS 432, Pemphigus Ab inh 102 and CHT PAM inactive.
`CC(=O)N=c1c(C#N)cc2c(=O)n3cccc(C)c3nc2n1CCCOC(C)C` gave GPR7 antagonist 0, pCIP destab -8, CHT block inactive, T cell HTS 621, Pemphigus Ab inh 97, CHT PAM inactive, CHT activ conf 44* and HEK293 MP dye -45*.
`COc1ccc(S(=O)(=O)N2CCC(C(=O)NCCC(=O)NCc3ccccn3)CC2)cc1` gave Pemphigus Ab inh 104.
For CCN(CC(=O)Nc1ccc(NC(C)=O)cc1)C(=O)c1cc([N+](=O)[O-])ccc1Sc1ccc(Cl)cc1 the results were Pemphigus Ab inh 125.
For CCN(C(=O)CSc1nc2cc(C(=O)O)ccc2c(=O)n1-c1ccccc1F)C1CCS(=O)(=O)C1 (centres undefined) the results were Pemphigus Ab inh 102.
For Cc1ccc(NCC(=O)c2ccc([N+](=O)[O-])cc2)cc1 the results were GPR7 antagonist -4, pCIP destab 4, CHT block inactive, T cell HTS 388, Pemphigus Ab inh 104, CHT PAM 6.4*, CHT activ conf 11* and HEK293 MP dye -23*.
Screening COC(=O)c1ccc(-c2nc(O)c3cnccn23)cc1 returned GPR7 antagonist -4, pCIP destab 2, CHT block inactive, T cell HTS 235, Pemphigus Ab inh 110, CHT PAM inactive, CHT activ conf 23* and HEK293 MP dye -37*.
Screening Cc1ccc(S(=O)(=O)N(C)c2ccc(OC(C)C(=O)N(C)c3ccccc3)cc2)cc1 (centres undefined) returned Pemphigus Ab inh 98.
`CC(=O)Nc1ccc(C(=O)N/N=C/c2cc(Br)cc(Br)c2O)cc1` gave GPR7 antagonist 5, pCIP destab -1, CHT block inactive, T cell HTS 197, Pemphigus Ab inh 89 and CHT PAM inactive.
Screening CC(NC(=O)CN(C)Cc1ccc(Br)cc1)c1ccccc1 (centres undefined) returned GPR7 antagonist 2, pCIP destab 8, CHT block inactive, T cell HTS 33, Pemphigus Ab inh 111, CHT PAM 8*, CHT activ conf 17* and HEK293 MP dye inactive.
Screening Cc1cc(C)c2cc3c(N)c(C(=O)N4CCc5ccccc5C4)sc3nc2c1 returned GPR7 antagonist -7, pCIP destab 6, CHT block inactive, T cell HTS 394, Pemphigus Ab inh 100, CHT PAM 6.4*, CHT activ conf -7 and HEK293 MP dye inactive.
For COc1ccc(OC)c(-c2csc(NC(=O)Cc3ccc(F)cc3)n2)c1 the results were GPR7 antagonist -12, pCIP destab -10, CHT block inactive, T cell HTS 178, Pemphigus Ab inh 101 and CHT PAM inactive.

Bioassay records (PubChem BioAssay)
